Test results as given in ChEMBL document CHEMBL1667774, “Synthesis and evaluation of a class of new coumarin triazole derivatives as potential antimicrobial agents” (2011).
Values after ≈ are worked out from the molar mass of the structure shown.

Legend:
Staphylococcus aureus [1] = experiment: Antimicrobial activity against Staphylococcus aureus ATCC 25923 by twofold broth dilution method; assay type: functional
In short: (§1)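 Two-fold broth dilution in 96-well micro-test plates, following NCCLS recommendations. Enoxacin and Chloromycin served as positive controls for bacteria, and Fluconazole for fungi. The read-out is the MIC in µg/mL.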

Staphylococcus aureus [2] = experiment: Antimicrobial activity against methicillin-resistant Staphylococcus aureus N 315 by twofold broth dilution method; assay type: functional
In short: (§2)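 Antibacterial MIC, determined by two-fold serial broth dilution following the NCCLS-recommended method. Clinical antimicrobial drugs were run alongside as positive controls.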

Bacillus subtilis = experiment: Antimicrobial activity against Bacillus subtilis ATCC 6633 by twofold broth dilution method; assay type: functional; in short: as §1
Micrococcus luteus = experiment: Antimicrobial activity against Micrococcus luteus ATCC 4698 by twofold broth dilution method; assay type: functional; in short: as §1
Escherichia coli = experiment: Antimicrobial activity against Escherichia coli ATCC 25922 by twofold broth dilution method; assay type: functional; in short: as §1
Proteus vulgaris = experiment: Antimicrobial activity against Proteus vulgaris ATCC 6896 by twofold broth dilution method; assay type: functional; in short: as §1
Salmonella typhi = experiment: Antimicrobial activity against Salmonella typhi ATCC 9484 by twofold broth dilution method; assay type: functional, Salmonella enterica subsp. enterica serovar Typhi; details: Salmonella enterica; in short: as §2
Shigella dysenteriae = experiment: Antimicrobial activity against Shigella dysenteriae ATCC 49550 by twofold broth dilution method; assay type: functional; in short: as §2
Candida albicans = experiment: Antifungal activity against Candida albicans ATCC 76615 by twofold broth dilution method; assay type: functional; in short: as §1
Saccharomyces cerevisiae = experiment: Antifungal activity against Saccharomyces cerevisiae ATCC 9763 by twofold broth dilution method; assay type: functional; in short: as §1
Aspergillus fumigatus = experiment: Antifungal activity against Aspergillus fumigatus ATCC 96918 by twofold broth dilution method; assay type: functional; in short: as §1

SMILES	MIC (Staphylococcus aureus [1]) [µg/mL]	MIC (Staphylococcus aureus [2]) [µg/mL]	MIC (Bacillus subtilis) [µg/mL]	MIC (Micrococcus luteus) [µg/mL]	MIC (Escherichia coli) [µg/mL]	MIC (Proteus vulgaris) [µg/mL]	MIC (Salmonella typhi) [µg/mL]	MIC (Shigella dysenteriae) [µg/mL]	MIC (Candida albicans) [µg/mL]	MIC (Saccharomyces cerevisiae) [µg/mL]	MIC (Aspergillus fumigatus) [µg/mL]
Cc1cc(=O)oc2cc(OCc3ccc(CBr)cc3)ccc12	256 (≈ 713 µM)	512 (≈ 1430 µM)	256 (≈ 713 µM)	256 (≈ 713 µM)	512 (≈ 1430 µM)	512 (≈ 1430 µM)	512 (≈ 1430 µM)	512 (≈ 1430 µM)	256 (≈ 713 µM)	256 (≈ 713 µM)	256 (≈ 713 µM)
Cc1cc(=O)oc2cc(OCCCCn3cncn3)cc(OCCCCn3cncn3)c12	1 (≈ 2.28 µM)	2 (≈ 4.56 µM)	2 (≈ 4.56 µM)	1 (≈ 2.28 µM)	1 (≈ 2.28 µM)	2 (≈ 4.56 µM)	1 (≈ 2.28 µM)	1 (≈ 2.28 µM)	1 (≈ 2.28 µM)	2 (≈ 4.56 µM)	4 (≈ 9.12 µM)
OC(Cn1cncn1)(Cn1cncn1)c1ccc(F)cc1F [FLUCONAZOLE]	–	–	–	–	–	–	–	–	1 (≈ 3.27 µM)	2 (≈ 6.53 µM)	128 (≈ 418 µM)
Cc1cc(=O)oc2cc(OCCCCCCBr)cc(OCCCCCCBr)c12	256 (≈ 494 µM)	512 (≈ 988 µM)	128 (≈ 247 µM)	128 (≈ 247 µM)	512 (≈ 988 µM)	512 (≈ 988 µM)	512 (≈ 988 µM)	512 (≈ 988 µM)	128 (≈ 247 µM)	128 (≈ 247 µM)	128 (≈ 247 µM)
Cc1cc(=O)oc2cc(OCCCCn3cncn3)cc(OCCCCn3cncn3)c12.Cl	1	2	1	1	1	2	1	1	1	2	2
Cc1cc(=O)oc2cc(OCCCCBr)ccc12	128 (≈ 411 µM)	256 (≈ 823 µM)	128 (≈ 411 µM)	128 (≈ 411 µM)	256 (≈ 823 µM)	256 (≈ 823 µM)	256 (≈ 823 µM)	512 (≈ 1650 µM)	128 (≈ 411 µM)	256 (≈ 823 µM)	512 (≈ 1650 µM)
Cc1cc(=O)oc2cc(OCCCCCBr)cc(OCCCCCBr)c12	128 (≈ 261 µM)	256 (≈ 522 µM)	128 (≈ 261 µM)	128 (≈ 261 µM)	512 (≈ 1040 µM)	256 (≈ 522 µM)	256 (≈ 522 µM)	256 (≈ 522 µM)	128 (≈ 261 µM)	256 (≈ 522 µM)	128 (≈ 261 µM)
Cc1cc(=O)oc2cc(OCCCCCCOc3ccc4c(C)cc(=O)oc4c3)ccc12	256 (≈ 589 µM)	512 (≈ 1180 µM)	128 (≈ 295 µM)	128 (≈ 295 µM)	256 (≈ 589 µM)	256 (≈ 589 µM)	512 (≈ 1180 µM)	512 (≈ 1180 µM)	512 (≈ 1180 µM)	256 (≈ 589 µM)	512 (≈ 1180 µM)
Cc1cc(=O)oc2cc(OCCCCCOc3ccc4c(C)cc(=O)oc4c3)ccc12	128 (≈ 304 µM)	256 (≈ 609 µM)	256 (≈ 609 µM)	128 (≈ 304 µM)	256 (≈ 609 µM)	512 (≈ 1220 µM)	512 (≈ 1220 µM)	512 (≈ 1220 µM)	512 (≈ 1220 µM)	256 (≈ 609 µM)	512 (≈ 1220 µM)
Cc1cc(=O)oc2cc(OCCCCCCn3cncn3)cc(OCCCCCCn3cncn3)c12	8 (≈ 16.2 µM)	16 (≈ 32.3 µM)	4 (≈ 8.09 µM)	8 (≈ 16.2 µM)	8 (≈ 16.2 µM)	8 (≈ 16.2 µM)	16 (≈ 32.3 µM)	8 (≈ 16.2 µM)	4 (≈ 8.09 µM)	4 (≈ 8.09 µM)	32 (≈ 64.7 µM)
Cc1cc(=O)oc2cc(OCc3ccc(COc4ccc5c(C)cc(=O)oc5c4)cc3)ccc12	> 512	> 512	> 512	> 512	> 512	> 512	> 512	> 512	> 512	512 (≈ 1130 µM)	> 512
Cc1cc(=O)oc2cc(OCCCCn3cncn3)ccc12	2 (≈ 6.68 µM)	8 (≈ 26.7 µM)	2 (≈ 6.68 µM)	4 (≈ 13.4 µM)	8 (≈ 26.7 µM)	16 (≈ 53.5 µM)	16 (≈ 53.5 µM)	16 (≈ 53.5 µM)	2 (≈ 6.68 µM)	4 (≈ 13.4 µM)	16 (≈ 53.5 µM)
Cc1cc(=O)oc2cc(OCCCCCn3cncn3)ccc12	4 (≈ 12.8 µM)	16 (≈ 51.1 µM)	4 (≈ 12.8 µM)	8 (≈ 25.5 µM)	32 (≈ 102 µM)	32 (≈ 102 µM)	16 (≈ 51.1 µM)	32 (≈ 102 µM)	8 (≈ 25.5 µM)	16 (≈ 51.1 µM)	16 (≈ 51.1 µM)
Cc1cc(=O)oc2cc(OCCCCBr)cc(OCCCCBr)c12	256 (≈ 554 µM)	512 (≈ 1110 µM)	128 (≈ 277 µM)	256 (≈ 554 µM)	512 (≈ 1110 µM)	256 (≈ 554 µM)	256 (≈ 554 µM)	256 (≈ 554 µM)	128 (≈ 277 µM)	256 (≈ 554 µM)	256 (≈ 554 µM)
